# Measured values of several laboratories.
# Protocols differ between the studies behind these lines.
# Target: Maternal embryonic leucine zipper kinase (MELK, Homo sapiens, UniProt Q14680)
SMILES,assay,setting,remaining binding
O=C(NCCCN1CCOCC1)c1ccc(Nc2nccc(-c3cc4ccccc4s3)n2)cc1,"binding, competition with immobilised ligand",1 µM,100%
COc1cnc(Nc2cccc(S(N)(=O)=O)c2)nc1N1CCN(c2ccccc2)C(=O)C1,"binding, competition with immobilised ligand",1 µM,100%
CC(=O)C1=C(C)N(c2cccc(C(F)(F)F)c2)C(=O)N[C@@H]1c1ccc(C#N)nc1,"cell-free assay, competition with immobilised ligand",1 µM,88.2%
O=C(NCCCN1CCOCC1)c1ccc(Nc2ncc(Cl)c(-c3ccc(Cl)s3)n2)cc1,"binding, competition with immobilised ligand",1 µM,69%
COc1ccc2c(c1)O[C@H](c1ccc(OC)c(OC)c1)C[C@@H]2NC(=O)C1(c2ccc3c(c2)OC(F)(F)O3)CC1,"cell-free assay, competition with immobilised ligand",1 µM,78%
c1cnn2ncc(-c3ccnc(N4CCC45COC5)n3)c2c1,binding,1 µM,52%
C[C@@H](c1ccc(-n2cnc3c(N)ncnc32)cc1)N1CCc2nn(C)c(Cc3ccccc3)c2C1=O,"binding, competition with immobilised ligand",0.1 µM,93%
CN(CCCC(F)(F)F)c1nccc(-c2cnn3ncccc23)n1,binding,1 µM,94%
O=C(NCCCC1CCCCC1)c1ccc(CNC(=O)c2cnn(-c3ccccc3)c2C(F)(F)F)cc1,"cell-free assay, competition with immobilised ligand",0.1 µM,80%
CN(C)c1nccc(-c2cnc3ncccn23)n1,binding,1 µM,100%
COc1ncc2cc3ccccc3nc2c1C#N,"cell-free assay, competition with immobilised ligand",5 µM,83%
Cc1cnn2ncc(-c3ccnc(N(C)C)n3)c2c1,binding,1 µM,100%
CN(c1ccnc(CNc2nc(Nc3ccc4c(c3)CC(=O)N4)ncc2C(F)(F)F)n1)S(C)(=O)=O,"cell-free assay, competition with immobilised ligand",1 µM,40%
CC1CCCN1c1nccc(-c2cnn3ncccc23)n1 (stereo not shown),binding,1 µM,97%
CC(=O)N1CCC(c2ccc(C(=O)NC3=NCCN3)cc2C(F)(F)F)CC1,"cell-free assay, competition with immobilised ligand",1 µM,100%
C=CC(=O)N1CCC(C(=O)NCC(=O)N2CCN(c3nc(-c4cnc(N)nc4C(F)F)nc(N4CCOCC4)n3)CC2)CC1,"binding, competition with immobilised ligand",1 µM,100%
Cc1c(NC(=O)c2cc(C(N)=O)nc3cc(F)ccc23)c(C(F)(F)F)nn1Cc1ccc(C#N)cc1,"cell-free assay, competition with immobilised ligand",1 µM,90%
O=C(Nc1c[nH]nc1C(=O)NC1CCNCC1)c1cc(F)cc(F)c1,"binding, competition with immobilised ligand",1 µM,82%
C[C@@H]1CCN(c2nccc(-c3cnn4ncccc34)n2)C1,binding,1 µM,48%
CN([C@@H]1CCc2c(CC(=O)O)c3cc(S(C)(=O)=O)ccc3n2C1)S(=O)(=O)c1ccc(F)cc1,"cell-free assay, competition with immobilised ligand",1 µM,84%
O=C(c1ccc(Nc2ncc(Cl)c(-c3cc4ccccc4s3)n2)cc1)N1CCC(N2CCCC2)CC1,"binding, competition with immobilised ligand",1 µM,64%
CN(C)c1ncc(F)c(-c2cnn3ncccc23)n1,binding,1 µM,79%
